Reference: ChEMBL document CHEMBL4354826, “Structure-Based Discovery of SD-36 as a Potent, Selective, and Efficacious PROTAC Degrader of STAT3 Protein” (J Med Chem, 2019)
Activity calls are given as the source filed them. The calls are words filed in the database; no cut-off is given here.

Key:
SU-DHL-1 = experiment: Antiproliferative activity against human SUDHL1 cells assessed as reduction in cell viability incubated for 4 days by cell-titer glo luminescent assay; format: functional, cell-based; details: SU-DHL-1, 96 h
Summary of the method: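 Viability assay: cells incubated with serially diluted compounds for 4 days, viability read by CellTiter-Glo luminescence; IC50 from concentration–response.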

[1] = target: T1, Protein cereblon/Signal transducer and activator of transcription 1-alpha/beta (Homo sapiens) (UniProt P42224+Q96SW2); experiment: Protac activity at CRBN/STAT1 in human MOLM16 cells assessed as degradation of STAT1 at 0.01 to 10 uM incubated for 4 hrs by Western blot analysis; format: cell-based
Summary of the method: (§1)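 Molm-16 cells treated 4 h with test compound at 0.01–10 μM, or control compounds at 10 μM. Lysates separated by SDS–PAGE, transferred to PVDF, blocked 1 h in 5% blocker/TBST, probed for each STAT protein, and detected by chemiluminescence.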

[2] = target: Protein cereblon/Signal transducer and activator of transcription 2 (Homo sapiens) (UniProt Q96SW2+P52630); experiment: Protac activity at CRBN/STAT2 in human MOLM16 cells assessed as degradation of STAT2 at 0.01 to 10 uM incubated for 4 hrs by Western blot analysis; format: cell-based; summary of the method: as §1
Sequence of Protein cereblon/Signal transducer and activator of transcription 2 (Homo sapiens) (P52630 whole entry, looked up): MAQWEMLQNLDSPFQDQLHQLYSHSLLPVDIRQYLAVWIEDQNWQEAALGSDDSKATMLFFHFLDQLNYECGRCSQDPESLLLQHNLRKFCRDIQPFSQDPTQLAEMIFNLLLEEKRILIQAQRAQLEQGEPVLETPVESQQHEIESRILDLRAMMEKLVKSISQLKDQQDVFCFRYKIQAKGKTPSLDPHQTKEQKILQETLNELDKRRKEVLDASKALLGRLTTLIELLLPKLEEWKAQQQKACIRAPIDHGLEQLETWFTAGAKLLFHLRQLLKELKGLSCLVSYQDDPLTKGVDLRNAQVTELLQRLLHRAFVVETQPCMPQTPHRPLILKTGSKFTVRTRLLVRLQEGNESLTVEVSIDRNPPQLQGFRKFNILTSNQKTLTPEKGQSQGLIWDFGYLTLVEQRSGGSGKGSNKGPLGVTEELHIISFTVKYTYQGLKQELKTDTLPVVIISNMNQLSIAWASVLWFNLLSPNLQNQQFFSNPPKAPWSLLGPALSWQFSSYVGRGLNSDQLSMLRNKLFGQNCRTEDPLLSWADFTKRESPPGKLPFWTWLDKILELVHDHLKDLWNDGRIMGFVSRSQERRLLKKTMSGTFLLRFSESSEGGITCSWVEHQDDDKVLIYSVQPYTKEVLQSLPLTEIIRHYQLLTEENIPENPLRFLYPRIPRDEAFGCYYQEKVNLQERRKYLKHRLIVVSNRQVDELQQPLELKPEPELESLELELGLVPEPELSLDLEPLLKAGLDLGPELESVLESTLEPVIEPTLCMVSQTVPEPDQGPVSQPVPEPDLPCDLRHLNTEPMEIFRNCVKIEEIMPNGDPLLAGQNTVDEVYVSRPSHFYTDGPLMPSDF
Sequence of Protein cereblon/Signal transducer and activator of transcription 2 (Homo sapiens) (Q96SW2 whole entry, looked up): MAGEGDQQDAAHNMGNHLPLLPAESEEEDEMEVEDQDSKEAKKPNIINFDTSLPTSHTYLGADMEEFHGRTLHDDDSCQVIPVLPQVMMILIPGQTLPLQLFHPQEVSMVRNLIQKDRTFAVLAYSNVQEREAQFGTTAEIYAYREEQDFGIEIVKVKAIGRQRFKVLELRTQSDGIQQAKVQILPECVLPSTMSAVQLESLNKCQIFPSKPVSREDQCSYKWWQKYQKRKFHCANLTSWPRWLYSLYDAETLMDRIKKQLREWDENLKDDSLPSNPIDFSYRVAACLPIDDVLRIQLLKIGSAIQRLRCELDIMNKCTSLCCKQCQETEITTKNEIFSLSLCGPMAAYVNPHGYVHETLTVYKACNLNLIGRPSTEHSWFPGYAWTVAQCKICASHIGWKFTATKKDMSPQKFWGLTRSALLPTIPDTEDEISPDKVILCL

[3] = target: Protein cereblon/Signal transducer and activator of transcription 4 (Homo sapiens) (UniProt Q96SW2+Q14765); experiment: Protac activity at CRBN/STAT4 in human MOLM16 cells assessed as degradation of STAT4 at 0.01 to 10 uM incubated for 4 hrs by Western blot analysis; format: cell-based; summary of the method: as §1
Sequence of Protein cereblon/Signal transducer and activator of transcription 4 (Homo sapiens) (Q14765 whole entry, looked up): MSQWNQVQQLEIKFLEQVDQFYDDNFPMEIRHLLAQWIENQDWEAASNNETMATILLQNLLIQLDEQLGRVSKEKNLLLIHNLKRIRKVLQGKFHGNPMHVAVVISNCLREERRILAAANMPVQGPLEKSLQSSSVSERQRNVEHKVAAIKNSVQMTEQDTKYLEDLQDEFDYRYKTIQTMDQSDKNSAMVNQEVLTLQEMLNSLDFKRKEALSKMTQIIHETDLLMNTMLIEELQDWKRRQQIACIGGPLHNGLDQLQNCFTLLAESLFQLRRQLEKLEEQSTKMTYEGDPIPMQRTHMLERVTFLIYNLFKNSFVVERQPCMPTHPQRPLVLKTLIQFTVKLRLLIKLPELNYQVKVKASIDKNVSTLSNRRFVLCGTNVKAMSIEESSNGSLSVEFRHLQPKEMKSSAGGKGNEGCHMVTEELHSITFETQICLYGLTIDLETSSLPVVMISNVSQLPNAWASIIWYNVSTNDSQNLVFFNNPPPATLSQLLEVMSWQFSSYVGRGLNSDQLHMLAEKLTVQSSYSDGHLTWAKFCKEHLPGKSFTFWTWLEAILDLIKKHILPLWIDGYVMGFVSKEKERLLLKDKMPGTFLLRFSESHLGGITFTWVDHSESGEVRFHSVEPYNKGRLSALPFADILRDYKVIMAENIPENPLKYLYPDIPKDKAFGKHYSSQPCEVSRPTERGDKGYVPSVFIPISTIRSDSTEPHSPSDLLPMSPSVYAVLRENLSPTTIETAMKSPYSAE
Sequence of Protein cereblon/Signal transducer and activator of transcription 4 (Homo sapiens) (Q96SW2 whole entry, looked up): as the sequence (Q96SW2 whole entry, looked up) above

[4] = target: Protein cereblon/Signal transducer and activator of transcription 5A (Homo sapiens) (UniProt P42229+Q96SW2); experiment: Protac activity at CRBN/STAT5A in human MOLM16 cells assessed as degradation of STAT5A at 0.01 to 10 uM incubated for 4 hrs by Western blot analysis; format: cell-based; summary of the method: as §1
[5] = target: T2, Protein cereblon/Signal transducer and activator of transcription 5B (Homo sapiens) (UniProt P51692+Q96SW2); experiment: Protac activity at CRBN/STAT5B in human MOLM16 cells assessed as degradation of STAT5B at 0.01 to 10 uM incubated for 4 hrs by Western blot analysis; format: cell-based; summary of the method: as §1
T2 sequence (P51692 whole entry, looked up): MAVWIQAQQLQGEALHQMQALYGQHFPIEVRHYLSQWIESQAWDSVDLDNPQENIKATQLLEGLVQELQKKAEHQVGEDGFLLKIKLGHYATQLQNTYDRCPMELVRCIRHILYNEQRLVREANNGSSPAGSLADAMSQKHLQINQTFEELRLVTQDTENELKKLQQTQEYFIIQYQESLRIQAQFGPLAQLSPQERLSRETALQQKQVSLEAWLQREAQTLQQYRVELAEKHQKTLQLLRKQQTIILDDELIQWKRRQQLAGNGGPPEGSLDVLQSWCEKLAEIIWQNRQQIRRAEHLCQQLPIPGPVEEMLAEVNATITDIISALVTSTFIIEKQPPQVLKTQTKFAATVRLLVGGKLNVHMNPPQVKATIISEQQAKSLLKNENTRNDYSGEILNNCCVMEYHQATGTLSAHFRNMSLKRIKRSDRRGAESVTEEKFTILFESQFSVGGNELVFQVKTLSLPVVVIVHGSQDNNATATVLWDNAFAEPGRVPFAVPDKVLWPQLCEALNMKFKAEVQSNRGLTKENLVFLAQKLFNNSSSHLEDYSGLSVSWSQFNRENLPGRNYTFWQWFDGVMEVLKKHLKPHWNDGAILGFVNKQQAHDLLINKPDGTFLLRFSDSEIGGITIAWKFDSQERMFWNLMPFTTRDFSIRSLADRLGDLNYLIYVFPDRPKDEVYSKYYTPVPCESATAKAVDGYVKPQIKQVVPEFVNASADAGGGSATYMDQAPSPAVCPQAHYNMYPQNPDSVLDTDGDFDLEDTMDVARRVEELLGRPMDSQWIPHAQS
T2 sequence (Q96SW2 whole entry, looked up): as the sequence (Q96SW2 whole entry, looked up) above

[6] = target: Protein cereblon/Signal transducer and activator of transcription 6 (Homo sapiens) (UniProt P42226+Q96SW2); experiment: Protac activity at CRBN/STAT6 in human MOLM16 cells assessed as degradation of STAT6 at 0.01 to 10 uM incubated for 4 hrs by Western blot analysis; format: cell-based; summary of the method: as §1
Sequence of Protein cereblon/Signal transducer and activator of transcription 6 (Homo sapiens) (P42226 2-847 limits assumed): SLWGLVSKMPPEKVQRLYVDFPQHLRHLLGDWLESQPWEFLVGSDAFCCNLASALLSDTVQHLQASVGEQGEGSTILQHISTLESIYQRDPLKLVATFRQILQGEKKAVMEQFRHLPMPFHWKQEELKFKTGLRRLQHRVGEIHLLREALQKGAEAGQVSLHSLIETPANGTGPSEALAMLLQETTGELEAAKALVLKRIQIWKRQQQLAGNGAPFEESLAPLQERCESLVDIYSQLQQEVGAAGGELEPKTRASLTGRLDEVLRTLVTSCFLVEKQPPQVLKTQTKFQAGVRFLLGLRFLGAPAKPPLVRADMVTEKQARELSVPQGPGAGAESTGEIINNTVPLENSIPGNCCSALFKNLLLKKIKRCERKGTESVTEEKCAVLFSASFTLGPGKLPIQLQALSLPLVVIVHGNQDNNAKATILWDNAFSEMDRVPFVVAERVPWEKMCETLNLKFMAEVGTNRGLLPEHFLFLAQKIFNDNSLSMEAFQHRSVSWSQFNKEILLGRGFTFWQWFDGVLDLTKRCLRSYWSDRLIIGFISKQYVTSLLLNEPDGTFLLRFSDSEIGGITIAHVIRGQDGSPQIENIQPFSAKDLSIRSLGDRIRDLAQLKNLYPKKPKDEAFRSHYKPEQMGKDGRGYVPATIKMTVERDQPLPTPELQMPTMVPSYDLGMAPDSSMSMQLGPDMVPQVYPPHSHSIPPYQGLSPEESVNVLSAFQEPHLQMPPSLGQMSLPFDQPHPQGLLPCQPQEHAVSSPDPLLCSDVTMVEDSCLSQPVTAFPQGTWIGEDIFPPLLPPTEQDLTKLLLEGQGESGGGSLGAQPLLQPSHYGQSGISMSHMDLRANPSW
Sequence of Protein cereblon/Signal transducer and activator of transcription 6 (Homo sapiens) (Q96SW2 whole entry partner): as the sequence (Q96SW2 whole entry, looked up) above

[7] = target: Protein cereblon/Signal transducer and activator of transcription 3 (Homo sapiens, UniProt P40763+Q96SW2); experiment: Protac activity at CRBN/STAT3 in human SUDHL1 cells assessed as degradation of STAT3 at 0.01 to 10 uM incubated for 18 hrs by Western blot analysis; format: cell-based
Sequence of Protein cereblon/Signal transducer and activator of transcription 3 (P40763 2-770 limits assumed): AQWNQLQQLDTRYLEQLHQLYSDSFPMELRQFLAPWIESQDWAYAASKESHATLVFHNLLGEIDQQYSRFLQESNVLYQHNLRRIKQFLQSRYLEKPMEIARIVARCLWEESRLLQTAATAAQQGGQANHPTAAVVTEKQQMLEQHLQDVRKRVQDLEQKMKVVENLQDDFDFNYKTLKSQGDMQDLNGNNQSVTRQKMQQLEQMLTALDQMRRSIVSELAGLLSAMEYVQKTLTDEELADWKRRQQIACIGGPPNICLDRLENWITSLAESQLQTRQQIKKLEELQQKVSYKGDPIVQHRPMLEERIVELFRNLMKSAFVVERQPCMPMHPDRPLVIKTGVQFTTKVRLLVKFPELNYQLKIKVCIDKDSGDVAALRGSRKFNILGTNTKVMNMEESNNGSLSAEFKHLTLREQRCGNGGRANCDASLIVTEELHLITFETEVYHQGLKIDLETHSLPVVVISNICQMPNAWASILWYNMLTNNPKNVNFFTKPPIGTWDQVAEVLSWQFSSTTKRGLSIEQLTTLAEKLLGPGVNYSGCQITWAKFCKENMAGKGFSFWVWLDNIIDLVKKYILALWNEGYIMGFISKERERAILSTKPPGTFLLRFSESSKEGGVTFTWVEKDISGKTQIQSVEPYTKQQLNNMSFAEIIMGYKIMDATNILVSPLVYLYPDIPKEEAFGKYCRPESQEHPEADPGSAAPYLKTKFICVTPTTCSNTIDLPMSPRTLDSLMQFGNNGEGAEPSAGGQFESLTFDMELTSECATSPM
Sequence of Protein cereblon/Signal transducer and activator of transcription 3 (Q96SW2 whole entry partner): as the sequence (Q96SW2 whole entry, looked up) above
Summary of the method: (§2)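 SU-DHL-1 cells treated 18 h with test compound at 0.01–10 μM, or control compounds at 10 μM. Lysates separated by SDS–PAGE, transferred to PVDF, blocked 1 h in 5% blocker/TBST, probed for each STAT protein, and detected by chemiluminescence.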

[8] = target: T1, Protein cereblon/Signal transducer and activator of transcription 1-alpha/beta (Homo sapiens); experiment: Protac activity at CRBN/STAT1 in human SUDHL1 cells assessed as degradation of STAT1 at 0.01 to 10 uM incubated for 18 hrs by Western blot analysis; format: cell-based; summary of the method: as §2
[9] = target: T2, Protein cereblon/Signal transducer and activator of transcription 5B (Homo sapiens); experiment: Protac activity at CRBN/STAT5B in human SUDHL1 cells assessed as degradation of STAT5B at 0.01 to 10 uM incubated for 18 hrs by Western blot analysis; format: cell-based; summary of the method: as §2
Homo sapiens [10] = species: Homo sapiens; experiment: Selectivity index, ratio of protac activity at CRBN/STAT1 in human MOLM16 cells to protac activity at CRBN/STAT3 in human MOLM16 cells; format: cell-based
Summary of the method: (§3)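 Molm-16 cells treated 4 h with compound at 0.01–10 μM, or controls at 10 μM. Western blot of lysates: SDS–PAGE, PVDF, 1 h block in 5% blocker/TBST, primary and secondary antibodies, chemiluminescent detection. STAT1, -2, -4, -5A/B and -6 levels read against STAT3 to give degradation selectivity.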

Homo sapiens [11] = species: Homo sapiens; experiment: Selectivity index, ratio of protac activity at CRBN/STAT2 in human MOLM16 cells to protac activity at CRBN/STAT3 in human MOLM16 cells; format: cell-based; summary of the method: as §3
Homo sapiens [12] = species: Homo sapiens; experiment: Selectivity index, ratio of protac activity at CRBN/STAT2 in human SUDHL1 cells to protac activity at CRBN/STAT3 in human SUDHL1 cells; format: cell-based
Summary of the method: (§4)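 SU-DHL-1 cells treated 18 h with compound at 0.01–10 μM, or controls at 10 μM. Immunoblotting used SDS–PAGE, PVDF transfer, 1 h block in 5% blocker/TBST, primary and secondary antibodies and chemiluminescence. Levels of other STAT family members compared with STAT3 to express degradation selectivity.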

Homo sapiens [13] = species: Homo sapiens; experiment: Selectivity index, ratio of protac activity at CRBN/STAT5A in human SUDHL1 cells to protac activity at CRBN/STAT3 in human SUDHL1 cells; format: cell-based; summary of the method: as §4
[14] = Antitumor activity against human MOLM16 cells xenografted in […] mouse assessed as tumor regression at 25 or 50 mg/kg, iv administered 3 times per week for 3 weeks; format: functional
[15] = target: T3, Signal transducer and activator of transcription 1-alpha/beta (Homo sapiens, UniProt P42224); experiment: Binding affinity to recombinant human His/SUMO-tagged STAT1 (132 to 713 residues) expressed in Escherichia coli Rosetta (DE3) incubated for 1 hr by fluorescence polarization assay
T3 sequence (P42224 whole entry): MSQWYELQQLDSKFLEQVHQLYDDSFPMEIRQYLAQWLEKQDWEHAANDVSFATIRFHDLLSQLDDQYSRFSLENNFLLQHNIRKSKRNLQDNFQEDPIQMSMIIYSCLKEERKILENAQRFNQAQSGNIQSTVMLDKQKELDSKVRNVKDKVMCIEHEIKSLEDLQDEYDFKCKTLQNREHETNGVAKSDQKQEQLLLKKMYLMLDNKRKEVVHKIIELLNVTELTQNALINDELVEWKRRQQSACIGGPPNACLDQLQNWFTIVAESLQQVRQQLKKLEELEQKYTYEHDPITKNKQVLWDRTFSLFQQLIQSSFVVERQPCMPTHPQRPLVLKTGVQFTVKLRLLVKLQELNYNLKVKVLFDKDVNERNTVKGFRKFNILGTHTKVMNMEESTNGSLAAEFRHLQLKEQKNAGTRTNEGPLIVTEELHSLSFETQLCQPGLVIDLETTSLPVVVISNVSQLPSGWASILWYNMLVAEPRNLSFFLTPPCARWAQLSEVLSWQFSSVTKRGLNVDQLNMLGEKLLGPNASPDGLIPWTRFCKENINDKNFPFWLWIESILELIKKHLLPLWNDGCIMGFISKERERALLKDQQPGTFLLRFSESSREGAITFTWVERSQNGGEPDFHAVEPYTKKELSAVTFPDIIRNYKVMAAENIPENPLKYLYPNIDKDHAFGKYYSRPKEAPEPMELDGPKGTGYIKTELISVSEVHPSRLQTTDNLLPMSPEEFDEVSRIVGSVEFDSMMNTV

SMILES: NC(=O)CC[C@H](NC(=O)[C@@H]1CC[C@@H]2CCN(C(=O)CCCCCC#Cc3cccc4c3CN(C3CCC(=O)NC3=O)C4=O)C[C@H](NC(=O)c3cc4cc(C(F)(F)P(=O)(O)O)ccc4[nH]3)C(=O)N21)C(=O)NC(c1ccccc1)c1ccccc1 (stereo partly specified)
- IC50 (SU-DHL-1): 610 nM
- Activity [1]: inactive
- Activity [2]: inactive
- Activity [3]: inactive
- Activity [4]: inactive
- Activity [5]: inactive
- Activity [6]: inactive
- Activity [7]: Active
- Activity [8]: inactive
- Activity [9]: inactive
- Ratio (Homo sapiens [10]): > 100
- Ratio (Homo sapiens [11]): > 100
- Ratio (Homo sapiens [12]): > 100
- Ratio (Homo sapiens [13]): > 100
- Activity [14]: 100%
- Kd [15]: 1000 nM
